Laboratory results reported in article PMC11436873 (Nature Communications, 2024).
In brackets after ≈: the same amount, converted by molar mass. One block for each molecule: values may come before it.

What was measured:
HCT-8 cells = assay: host cell cytotoxicity, CellTiter AQueous; type: cell-based, human
In short: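 HCT-8 cells are grown in RPMI 1640 with 10% heat-inactivated FBS and penicillin/streptomycin at 37 °C, 5% CO2, used at passages 9–39. Confluent (>95%) monolayers get varying compound concentrations for 48 h. MTS reduction is read at 490 nm, blanked against trypsinised wells, and expressed as % viability versus DMSO. TC50 is curve-fitted; the selectivity index is the […].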

C. parvum [1] = assay: NOD SCID gamma mouse model of cryptosporidiosis, fecal parasite shedding by qPCR; type: in vivo; details: NSG mice
In short: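 Male NSG mice aged 4–5 weeks are infected with C. parvum oocysts. Oral gavage starts 7 (or 14) days post-infection and runs 7 days. Dosing stock in DMSO is diluted into 1% HPMC (5% DMSO final, 100 μL per dose), with a paromomycin control. Fecal shedding per mg feces is measured by qPCR at treatment start, at treatment end and one week later. n = 4 mice per group, mean and SEM.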

[2] = kinetic aqueous solubility
C. hominis Tu502 strain = assay: C. hominis growth in HCT-8 cells, same method; type: cell-based; details: Cryptosporidium hominis, HCT-8, read-out: C. hominis EC50
In short: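 TU502 oocysts, used within 1 month, excysted with 10 mM HCl (10 min, 37 °C) and then 2 mM sodium taurocholate in PBS (10 min, 16 °C). Material from 5500 oocysts/well was added to >95% confluent HCT-8 monolayers (passages 9–39, 37 °C, 5% CO2). Compound went in 3 h post-infection, with nitazoxanide as control. At 48 h, cells were fixed with paraformaldehyde and stained with fluorescein-Vicia villosa lectin plus Hoechst.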

C. parvum [3] = assay: Cryptosporidium rate-of-action assay in HCT-8 cells; type: cell-based, Cryptosporidium parvum; details: for parasite elimination in rate-of-action assay: nitazoxanide at EC90, highest tolerated concentration
In short: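 HCT-8 monolayers (>90% confluent) are infected with C. parvum sporozoites excysted with 10 mM HCl and then 2 mM taurocholate. […] Cells are fixed, stained with V. villosa lectin and Hoechst, and counted by epifluorescence. Counts are normalised to host nuclei and DMSO wells, then fitted to one-phase exponential decay. Four wells per condition.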

[4] = NSG mouse weights and tolerability during efficacy testing; type: in vivo, Mus musculus (NOD SCID gamma mice); details: 50 mpk twice daily, 7 days
hERG potassium channel = hERG potassium channel (Homo sapiens, UniProt Q12809); assay: hERG [3H]-dofetilide competitive binding; details: probe [3H]-dofetilide
47 human targets = assay: Eurofins SafetyScan47 panel, whole panel; details: dose-response up to 30 μM
Cryptosporidium = details: cited from earlier work
[5] = system: C. parvum CpPDE1 Val900Ala; assay: HCT-8 cell growth assay, CRISPR CpPDE1 Val900Ala mutant parasite; type: cell-based; details: Cryptosporidium parvum, HCT-8, read-out: EC50, CpPDE1 V900A, HCT-8 cell growth assay
human PDE-V = details: read-out: IC50 for human PDE-V; cited from earlier work

Sequence of hERG potassium channel (Q12809 whole entry): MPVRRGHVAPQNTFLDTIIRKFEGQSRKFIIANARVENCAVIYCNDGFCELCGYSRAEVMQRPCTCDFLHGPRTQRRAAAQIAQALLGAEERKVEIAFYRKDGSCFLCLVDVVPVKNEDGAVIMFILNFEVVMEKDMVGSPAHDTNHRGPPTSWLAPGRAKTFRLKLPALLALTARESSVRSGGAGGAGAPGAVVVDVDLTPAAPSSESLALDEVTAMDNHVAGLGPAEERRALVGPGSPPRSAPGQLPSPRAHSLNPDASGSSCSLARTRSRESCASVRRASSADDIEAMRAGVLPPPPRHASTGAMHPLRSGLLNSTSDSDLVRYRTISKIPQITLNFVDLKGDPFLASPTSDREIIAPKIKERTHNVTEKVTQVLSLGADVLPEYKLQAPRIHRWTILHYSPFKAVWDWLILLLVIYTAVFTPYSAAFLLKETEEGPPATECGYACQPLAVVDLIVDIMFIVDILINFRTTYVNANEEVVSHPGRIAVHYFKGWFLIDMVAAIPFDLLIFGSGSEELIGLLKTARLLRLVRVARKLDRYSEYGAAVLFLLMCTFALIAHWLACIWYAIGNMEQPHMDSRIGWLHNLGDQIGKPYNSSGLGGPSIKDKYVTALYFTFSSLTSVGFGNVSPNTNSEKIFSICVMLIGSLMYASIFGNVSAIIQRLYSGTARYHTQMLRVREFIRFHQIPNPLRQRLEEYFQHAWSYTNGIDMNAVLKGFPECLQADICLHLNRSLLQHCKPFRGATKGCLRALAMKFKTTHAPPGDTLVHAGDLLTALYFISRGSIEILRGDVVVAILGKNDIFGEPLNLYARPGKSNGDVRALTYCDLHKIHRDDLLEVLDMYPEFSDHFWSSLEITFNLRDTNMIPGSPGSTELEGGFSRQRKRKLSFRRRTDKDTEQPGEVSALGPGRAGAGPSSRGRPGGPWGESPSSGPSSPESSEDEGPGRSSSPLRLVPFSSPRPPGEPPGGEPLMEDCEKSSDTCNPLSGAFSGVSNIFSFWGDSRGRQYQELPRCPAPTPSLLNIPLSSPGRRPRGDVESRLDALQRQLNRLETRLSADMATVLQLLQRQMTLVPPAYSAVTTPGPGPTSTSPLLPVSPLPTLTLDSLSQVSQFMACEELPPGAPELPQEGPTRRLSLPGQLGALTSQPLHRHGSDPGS

solubility kinetic at 2 h ([2]; PBS, pH 7.4, aqueous buffer, kinetic from dmso stock): 21 µM (≈ 9.93 µg/mL)
Compound: COc1ccc(CNc2nc(-c3ccc(C(=O)O)cc3)nc3c2c2ccccc2n3C)cc1Cl [PDEi4]
selectivity index (HCT-8 cells; HCT-8 TC50 vs C. parvum EC50): 100
efficacy, 7-day dosing (C. parvum [1]; 50 mpk twice daily oral): no significant effect

Compound: CCc1nn(C)c2nc(-c3ccc(C(=O)O)cc3)nc(NCc3ccc(F)cc3)c12 [PDEi5, 4-(3-ethyl-4-((4-fluorobenzyl)amino)-1-methyl-1H-pyrazolo[3,4-d]pyrimidin-6-yl)benzoic acid]
EC50 (C. hominis Tu502 strain): 4.7 µM
time required for 99.9% parasite reduction (C. parvum [3]; in the absence of host immune help): ~ 107 h
toxicity to the HCT-8 cell line (HCT-8 cells; 100 μM, highest concentration tested): non-toxic
reduction of parasite shedding after 7 days of treatment (C. parvum [1]; 50 mpk twice daily oral): ~ 99%
relapse after treatment (C. parvum [1]; after 7-day dosing): infection relapsed within a week of stopping treatment
fall of mean mouse weight in the final days of treatment [4]: ~ 5%
inhibition at 10 µM (hERG potassium channel): -14.7%
SafetyScan47 EC50/IC50 for 45 of 47 targets (47 human targets): > 30 µM
solubility kinetic ([2]; aqueous solution, pH 7.4): 200 µM (≈ 81.1 µg/mL)

Compound: CC(=O)Oc1ccccc1C(=O)Nc1ncc([N+](=O)[O-])s1 [nitazoxanide]
parasite elimination in rate-of-action assay (C. parvum [3]): no nitazoxanide-dependent parasite elimination occurred
parasite elimination in rate-of-action assay (C. parvum [3]; listed as NTZ): No exponential decay curve could be fit
effectiveness in AIDS patients (Cryptosporidium): equivalent to a placebo
effectiveness in children (Cryptosporidium): ~ 56%

Compound: CCCc1nn(C)c2c(=O)[nH]c(-c3cc(S(=O)(=O)N4CCN(C)CC4)ccc3OCC)nc12 [sildenafil]
EC50 [5]: 14 µM
IC50 (human PDE-V): 0.0035 µM
